5 compounds from ChEMBL document CHEMBL2034894, “The structures of three metabolites of the algal hepatotoxin okadaic acid produced by oxidation with human cytochrome P450” (Bioorg Med Chem, 2012) can be followed below.

Each structure is given as a SMILES string. The source made the active and inactive calls. The calls are words filed in the database; no cut-off is given here. Numbered stars: 1 amine (or outer) side, 2 acyl side, 3 side chain; on linkers, the order of the positions; unused ones are H or OH. Bridge positions count the residues as written; N and C are the ends. Square brackets hold non-standard residues; d marks the D form. Peptide text beside a SMILES is read from it. Adda = CO[C@@H](Cc1ccccc1)[C@@H](C)/C=C(C)/C=C/[C@H](N[*:1])[C@H](C)C(=O)[*:2]; dAsp(3S-Me) = C[C@H](C(=O)[*:3])[C@@H](N[*:1])C(=O)[*:2]; d(γGlu) = O=C(O)[C@@H](CCC(=O)[*:2])N[*:1]; NMeDha = C=C(NC)C(=O)O

The nature of experiment [1]: Irreversible inhibition of PP2A using p-NPP as substrate assessed as recovery of enzyme activity pretreated for 1 hr followed by 4 hrs dialysis by spectrophotometry. In short, it runs like this: (§1)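 PP2A (0.07 U) was mixed 1:1 by volume with inhibitor solutions in 5% MeOH/H2O (20–100 µM before mixing) at 37 °C; controls got 5% MeOH/H2O alone. Buffer: 50 mM Tris, 2 mM MnCl2, 1.1 mM EDTA, 1.3 mM DTT, 0.125 mg/mL BSA. Samples were dialysed against buffer for 4 h at 5–7 °C, then given p-NPP (7.8 mM final) for 2 h at 37 °C; A405 read against control.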

Experiment [2] in a line: Inhibition of PP2A using p-NPP as substrate pretreated for 1 hr by spectrophotometry.
The nature of experiment [3]: Reversible inhibition of PP2A using p-NPP as substrate assessed as recovery of enzyme activity at 80 uM […] followed by 4 hrs dialysis by spectrophotometry relative to control. Set-up: scale not given: the % may be the effect or the level left.
The nature of experiment [4]: Inhibition of protein phosphatase 1.
A short description of experiment [5]: Reversible inhibition of PP2A using p-NPP as substrate assessed as recovery of enzyme activity at 100 uM pretreated for […] followed by 4 hrs dialysis by spectrophotometry relative to control. Set-up: scale not given: the % may be the effect or the level left. The method in brief: as §1

A word on the IC50: it is the midpoint of a concentration-inhibition curve.

Regarding `C=C1C(=O)N[C@H](C)C(=O)N[C@@H](CC(C)C)C(=O)N[C@@H](C(=O)O)[C@H](C)C(=O)N[C@@H](CCCNC(=N)N)C(=O)N[C@@H](/C=C/C(C)=C/[C@H](C)[C@H](Cc2ccccc2)OC)[C@H](C)C(=O)N[C@@H](C(=O)O)CCC(=O)N1C` (R[Adda][d(γGlu)][NMeDha][dA]L[dAsp(3S-Me)]-OH; lactam N-7), in experiment [1], the inhibition entry was “Active”.
On to `C=C1[C@@H](O)[C@@H]2O[C@]3(CC[C@H](/C=C/[C@@H](C)[C@@H]4CC(C=O)=C[C@@]5(O[C@H](C[C@@](C)(O)C(=O)O)CC[C@H]5O)O4)O3)CC[C@H]2O[C@@H]1[C@@H](O)C[C@H](C)[C@H]1O[C@@]2(CCCCO2)CC[C@H]1C`, for which, in experiment [2], the IC50 is 3.98 nM. The Activity in experiment [3] stood at 117%. Besides, the inhibition result in experiment [4] was “Active”.
`C=C1[C@@H](O)[C@@H]2O[C@]3(CC[C@H](/C=C/[C@@H](C)[C@@H]4CC(C)=C[C@@]5(O[C@H](C[C@@](C)(O)C(=O)O)CC[C@H]5O)O4)O3)CC[C@H]2O[C@@H]1[C@@H](O)C[C@H](C)[C@H]1O[C@@]2(CCCCO2)CC[C@H]1C`: the inhibition result in experiment [2] and in experiment [4] was “Active” in each case.
With `C=C1[C@@H](O)[C@@H]2O[C@]3(CC[C@H](/C=C/[C@@H](C)[C@@H]4CC(CO)=C[C@@]5(O[C@H](C[C@@](C)(O)C(=O)O)CC[C@H]5O)O4)O3)CC[C@H]2O[C@@H]1[C@@H](O)C[C@H](C)[C@H]1O[C@@]2(CCCCO2)CC[C@H]1C`, in experiment [2], the IC50 came to 1.34 nM. For the same compound, the Activity in experiment [5] is 113%. The inhibition entry in experiment [4] was “Active”.
As to `C=C1[C@@H](O)[C@@H]2O[C@]3(CC[C@H](/C=C/[C@@H](C)[C@@H]4CC(C)=C[C@@]5(O[C@H](C[C@@](C)(O)C(=O)O)CC[C@H]5O)O4)O3)CC[C@H]2O[C@@H]1[C@@H](O)C[C@H](C)[C@H]1O[C@]2(CC[C@H]1C)CC(O)CCO2` (stereo partly specified), in experiment [2], the IC50 is 0.94 nM. The inhibition result in experiment [4] was “Active”.
